High-throughput results from PubChem.
ZTA counter = ZTA (EBV) inhibition in EBNA-1 counter-screen; P03206; ZTA-DNA binding, fluorescence polarization; inhibition, % at 11 µM; 320,000 tested, 0.15% active; AID 2234; in the data active = inhibition above about 33%
Target sequence (P03206 whole entry, looked up): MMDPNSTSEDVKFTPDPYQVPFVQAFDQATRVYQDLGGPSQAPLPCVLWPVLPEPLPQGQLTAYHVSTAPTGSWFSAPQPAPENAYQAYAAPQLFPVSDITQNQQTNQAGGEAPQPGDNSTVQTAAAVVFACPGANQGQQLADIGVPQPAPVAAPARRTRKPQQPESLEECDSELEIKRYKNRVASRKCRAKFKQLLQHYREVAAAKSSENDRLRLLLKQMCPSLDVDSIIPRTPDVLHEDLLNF
Apaf1 inhib = blocks human Apaf-1 apoptosome activity; inhibition, % at 20 µM; reconstituted apoptosome caspase-3 activity, DEVD-Rh110 fluorescence; 330,000 tested, 0.71% active; O14727; active = inhibition of at least 40% at 20 µM;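 note: plate controls were DMSO wells for no effect and DEVD-CHO caspase inhibitor wells for full effect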
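detection = Rh110 fluorescence intensity | test system = biochemical Apaf-1 apoptosome reconstitution | also added = cytochrome c and DEVD-Rh110 substrate | schedule = 30 min plus 50 min, RT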
EBNA-1 inhibitor = blocks EBNA-1 binding to DNA; EBNA-1 DNA binding, fluorescence polarization; inhibition, % at 14.8 µM; 300,000 tested, 0.34% active; AID 1950; in the data active = inhibition above about 28%
PREPL inhibitor = inhibits the human prolyl oligopeptidase-like enzyme; inhibition, % at 5.96 µM; recombinant PREPL, fluorescence polarization activity-based probe; 320,000 tested, 0.68% active; Q4J6C6; in the data active = inhibition above about 43%;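 note: 0% = enzyme with DMSO and 100% = wells lacking enzyme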
UBC13 polyUb = inhibitors of human UBC13 polyubiquitin chain formation | P61088 | TR-FRET | inhibition, % at 20 µM | 330,000 tested, 0.47% active; in the data active = inhibition above about 45%, passing the limit was not always enough; inconclusive = no clear call, values can overlap the other calls
Target sequence (P61088 whole entry, looked up): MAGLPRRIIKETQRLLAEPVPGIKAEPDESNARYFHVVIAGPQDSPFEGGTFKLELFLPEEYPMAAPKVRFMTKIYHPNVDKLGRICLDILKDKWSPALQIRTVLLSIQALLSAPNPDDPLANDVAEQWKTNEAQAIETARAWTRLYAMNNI
Casp3 UBC13 ctr = caspase-3 inhibition (UBC13 counter-screen) | 1,400 tested, 4% active | shares compounds with UBC13 polyUb | AID 488856 | Recombinant caspase-3, Caspase-Glo 3/7 luminescence, 60 min | inhibition, % at 20 µM;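 active = mean inhibition across replicates above about 26%, limit read from the data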;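 note: plate controls were DMSO with caspase-3 for no effect and DMSO wells lacking enzyme for full effect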
UBC13 conf = confirmation of human UBC13 polyubiquitin inhibitors. 1,400 tested, 68% active. inhibition, % at 10 µM. UBC13 polyubiquitination, TR-FRET, biochemical. shares compounds with UBC13 polyUb; in the data active = inhibition above about 45%; inconclusive = no clear call, values can overlap the other calls
An asterisk follows results filed as active. Only some compounds are listed: those with a hit (about 1.7% of all), similar ones and a draw of the others.

Screening COc1ccc(/C=C2\SC(=O)N(CCNC(=O)C3CCN(S(=O)(=O)c4cccs4)CC3)C2=O)cc1 returned ZTA counter 6, Apaf1 inhib 13, EBNA-1 inhibitor 3, PREPL inhibitor 12 and UBC13 polyUb -8.
`C=CCn1c(C)cc(C(=O)COc2nncc3ccccc23)c1C` gave ZTA counter 13, Apaf1 inhib 3, EBNA-1 inhibitor -1, PREPL inhibitor 9 and UBC13 polyUb -3.
COc1ccc(CCNC(=O)COC(=O)c2ccc(S(=O)(=O)N3CCCC3)cc2)cc1OC was read as Apaf1 inhib -3, PREPL inhibitor -1 and UBC13 polyUb -2.
`O=C(OCc1cccc([N+](=O)[O-])c1)c1cccnc1Cl` gave ZTA counter 14, Apaf1 inhib 1, EBNA-1 inhibitor -13, PREPL inhibitor 8, UBC13 polyUb 50*, Casp3 UBC13 ctr 31* and UBC13 conf 67*.
Screening Cc1cccc(N2CCN(C3=NC(=O)C(=C4CCCCC4)S3)CC2)c1 returned ZTA counter 16, Apaf1 inhib 19, EBNA-1 inhibitor 3, PREPL inhibitor 20 and UBC13 polyUb -7.
For COc1ccc(NC(=O)CSc2nc3c(sc4ccccc43)c(=O)n2CCCN2CCCC2)cc1 the results were ZTA counter -4, Apaf1 inhib 35, EBNA-1 inhibitor 1, PREPL inhibitor -10, UBC13 polyUb 50*, Casp3 UBC13 ctr -2 and UBC13 conf 54*.
For Cc1ccc(Cl)c2c1NC(=O)C2(O)CC(=O)c1ccc(Br)cc1 (stereo not given) the results were ZTA counter -12, Apaf1 inhib 4, EBNA-1 inhibitor 0, PREPL inhibitor -6 and UBC13 polyUb 7.
C/C(=N\NC(=O)CSCc1ccc([N+](=O)[O-])cc1)c1cccc(Br)c1 was read as ZTA counter 3, Apaf1 inhib 15, EBNA-1 inhibitor 4, PREPL inhibitor -12, UBC13 polyUb 47*, Casp3 UBC13 ctr -2 and UBC13 conf 34.
`CCN1C(=O)c2cccc3c(NC(=O)c4ccc(S(=O)(=O)N5CCOCC5)cc4)ccc1c23` gave ZTA counter -9, Apaf1 inhib 7, EBNA-1 inhibitor -3, PREPL inhibitor 10, UBC13 polyUb 70*, Casp3 UBC13 ctr -2 and UBC13 conf 83*.
CCSc1ccccc1C(=O)N1CCN(Cc2ccc3c(c2)OCO3)CC1 was read as ZTA counter -3, Apaf1 inhib -16, EBNA-1 inhibitor -3, PREPL inhibitor 14, UBC13 polyUb 99*, Casp3 UBC13 ctr -1 and UBC13 conf 9.
O=C1Cc2ccccc2Sc2ccc(O)cc21 was read as ZTA counter -5, Apaf1 inhib -5, EBNA-1 inhibitor 6, PREPL inhibitor 1, UBC13 polyUb 51*, Casp3 UBC13 ctr -1 and UBC13 conf 42.
COC(=O)C1=C(C)C(c2ccc(OC)cc2)NC(=S)N1 (stereo not given) was read as ZTA counter 6, Apaf1 inhib 9, EBNA-1 inhibitor 0, PREPL inhibitor 12 and UBC13 polyUb -2.
`O=C(c1ccccc1)C1CCN(C(=O)c2cccs2)CC1` gave ZTA counter -7, Apaf1 inhib 0, EBNA-1 inhibitor 15, PREPL inhibitor -4 and UBC13 polyUb -8.
For O=C(CCCn1c(=S)[nH]c2ccc(Br)cc2c1=O)N1CCN(c2ccccn2)CC1 the results were ZTA counter 10, Apaf1 inhib 7, EBNA-1 inhibitor -1, PREPL inhibitor -156, UBC13 polyUb 45*, Casp3 UBC13 ctr -2 and UBC13 conf 44.
For COc1cccc(-c2nn(C)c3sc(C(=O)NCCCN(C)Cc4ccccc4)cc23)c1 the results were ZTA counter -6, Apaf1 inhib 9, EBNA-1 inhibitor -4, PREPL inhibitor -48, UBC13 polyUb 53*, Casp3 UBC13 ctr -3 and UBC13 conf 59*.
`COc1ccc(-c2cc3c(=O)n(CC(=O)NCCCN4CCC(N5CCCCC5)CC4)nc(C)n3n2)cc1` gave ZTA counter -7, Apaf1 inhib 35, EBNA-1 inhibitor -12, PREPL inhibitor 2, UBC13 polyUb 71*, Casp3 UBC13 ctr -1 and UBC13 conf 34.
